The list is not random: actives were taken first. Their share in the collection is about 2.4%.
A3G deaminase: inhibitors of human APOBEC3G DNA deaminase | inhibition, % at 20 µM | 330,000 tested, 0.28% active | recombinant A3G, ssDNA deamination FAM/TAMRA fluorescence;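 active = inhibition of at least 40% at 20 µM, with no more than 30% in the related APOBEC3A deaminase screen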
A3A deaminase: blocks human APOBEC3A ssDNA deamination; recombinant A3A, FAM/TAMRA ssDNA deamination fluorescence; AID 493011; 330,000 tested, 0.41% active; P31941; inhibition, % at 20 µM;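 active = at least 40% inhibition at 20 µM here, with at most 30% in a related deaminase screen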
Target sequence (P31941 whole entry, looked up): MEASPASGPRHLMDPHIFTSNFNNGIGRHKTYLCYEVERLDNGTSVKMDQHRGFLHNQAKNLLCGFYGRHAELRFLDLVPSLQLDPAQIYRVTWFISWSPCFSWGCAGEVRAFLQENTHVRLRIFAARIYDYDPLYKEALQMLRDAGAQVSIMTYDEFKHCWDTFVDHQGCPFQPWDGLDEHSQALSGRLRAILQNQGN
PfM18AAP inh: blocks P. falciparum M18 aspartyl aminopeptidase | AID 1822 | 290,000 tested, 1.2% active | recombinant PfM18AAP, H-Glu-NHMec fluorogenic cleavage | inhibition, % at 7.35 µM;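 active = inhibition above the campaign mean inhibition over all tested compounds plus 3 SD, cut at about 28% in these data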
HKDC1 inh: inhibitors of human hexokinase HKDC1; recombinant HKDC1, G6PDH/diaphorase resazurin coupled fluorescence; inhibition, % at 20 µM; 340,000 tested, 0.16% active;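 active = inhibition above about 35% when tested at 20 µM, limit read from the data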
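Test system: recombinant HKDC1 (HK5) hexokinase enzyme, produced in-house; Amount: enzyme 5 µg/mL final; Buffer or medium: Tris pH 8.0 buffer with MgCl2, Tween-20, BSA, BME; Reagent: glucose and ATP substrates; Doses: 20 µM test compound, 1% DMSO; Incubation: 90 min reaction incubation at room temperature, dark; Detection: resorufin fluorescence at 613 nm.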
PfG6PD inh: PfG6PD (Plasmodium falciparum) enzyme inhibition. PfGluPho enzyme, NADPH resazurin-diaphorase fluorescence. inhibition, % at 20 µM. 350,000 tested, 0.78% active. AID 504690;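 active = inhibition reaching at least a set limit at 20 µM in the primary screen, cut at about 59% in these data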
SUMO HTRF inh: blocks human SUMOylation mediated by UBC9; 290,000 tested, 0.36% active; HTRF SUMOylation assay, SAE1/SAE2 + UBC9, in vitro; P63279; inhibition, % at 35 µM; AID 2006; in the data active = inhibition above about 50%, passing the limit was not always enough
Target sequence (P63279 whole entry, looked up): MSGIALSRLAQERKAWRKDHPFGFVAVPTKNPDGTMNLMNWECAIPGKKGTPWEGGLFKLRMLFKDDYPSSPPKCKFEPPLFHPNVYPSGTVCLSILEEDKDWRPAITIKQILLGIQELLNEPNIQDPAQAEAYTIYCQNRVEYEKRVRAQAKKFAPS
PfGluPho conf: confirmation of Plasmodium falciparum G6PD inhibitors; 2,400 tested, 34% active; shares compounds with PfG6PD inh; AID 504753; inhibition, % at 20 µM; recombinant PfGluPho, NADPH-diaphorase-resazurin fluorescence;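 active = inhibition of at least 50% at 20 µM in any single replicate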
Diaphorase 10uM: inhibits diaphorase or oxidizes, flagging false PfG6PD hits; shares compounds with PfG6PD inh; diaphorase-coupled resazurin reduction, fluorescence, NADPH 10 uM; inhibition, % at 20 µM; 820 tested, 39% active;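 active = average inhibition reaching 50% or more with the compound at 20 µM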;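 note: resorufin red fluorescence formed as diaphorase reduces resazurin using NADPH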
Diaphorase 30uM: counter-screen for P. falciparum G6PD inhibitors: diaphorase inhibitors, oxidizers. shares compounds with PfG6PD inh. Diaphorase/resazurin coupled assay, resorufin fluorescence, 30 uM NADPH. inhibition, % at 20 µM. 820 tested, 29% active;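 active = inhibition averaging 50% or more, tested at 20 µM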
Hits are given with their value; 0 = inactive; ? = inconclusive; - = no result given.

SMILES	A3G deaminase	A3A deaminase	PfM18AAP inh	HKDC1 inh	PfG6PD inh	SUMO HTRF inh	PfGluPho conf	others
COc1ccccc1-n1c(=S)[nH]c2c(sc(=S)n2-c2ccccc2)c1=O	0	0	0	0	63	0	0
Cc1ccc(-c2ccc(/C=N/NC(N)=S)o2)cc1	0	0	0	0	62	0	0
CC(NC(=O)C[n+]1cccc(Br)c1)c1ccccc1 (stereo unspecified)	0	0	0	0	0	0	-
Cc1cc2ncn(/N=C/c3ccc(-c4ccccc4)o3)c2cc1C	0	0	0	0	73.0	0	0
CC1(C)C(C(=O)O)N2C(=O)C(NC(=O)Cc3ccccc3)C2S1=O (stereo unspecified)	0	0	0	0	0	0	-
CCOC(=O)c1cnc2ccc(OCC)cc2c1NCc1cccnc1	0	0	0	0	0	0	-
Cc1[nH]c2ccccc2c1/C=N/Nc1nncn1N	0	0	60.9	0	69.2	0	60.0	Diaphorase 10uM=0;Diaphorase 30uM=0
CC(=O)Nc1ccc(C(=O)NCCCOC(C)C)cc1	0	0	0	0	0	0	-
O=C1C2C3c4ccccc4C(c4ccccc43)[C@@H]2c2nc3ccccc3n21 (stereo partly specified)	0	0	0	0	0	0	-
CN(c1ccc(C(=O)Nc2cccc(O)c2)cc1)S(=O)(=O)c1ccccc1	0	0	0	0	59.5	0	0
CCC(C)c1ccccc1OCCn1ccnc1 (stereo unspecified)	0	0	0	0	70.0	0	56.1	Diaphorase 10uM=0;Diaphorase 30uM=0
COCc1ccc(C(=O)Nc2cccc(S(=O)(=O)N(C)c3ccccc3)c2)cc1	0	0	-	0	0	-	-
Cc1ccc(S(=O)(=O)N2CCC(C(=O)Nc3ccccc3N3CCCCC3)CC2)cc1C	0	0	-	0	0	-	-
COc1ccc(NC(=O)c2ccc(-n3cncn3)c([N+](=O)[O-])c2)cc1	0	0	0	0	0	0	-
O=C(CNC(=O)C1COc2ccccc2O1)N/N=C\c1ccccc1Cl (stereo unspecified)	0	0	0	0	60	-	0
O=CNc1ccc2c3c(cccc13)-c1ccccc1-2	-	-	-	0	103.7	-	0
COC(=O)N/N=C/c1ccccc1Cl	0	0	0	0	0	0	-
Cc1ccc(NNC2CC(=O)N(c3cccc(Cl)c3)C2=O)cc1 (stereo unspecified)	0	0	0	0	0	0	-
Cn1c2ccccc2c(=O)c2cc(C#CC3(O)CCCCC3)ccc21	0	0	0	0	62.0	0	0
CCN(c1ccccc1)S(=O)(=O)c1cccc(C(=O)NCC(c2cccs2)N2CCOCC2)c1 (stereo unspecified)	0	0	-	0	0	-	-
CCCc1nnc(NC(=O)c2cccc(OC)c2)s1	0	0	0	0	63.0	0	0
COC(=O)c1ccc(/C=C/c2ccc3cccc(OC)c3n2)cc1	0	0	0	0	74	?	0
CCn1c2ccccc2c2cc(/C=N/n3cn[nH]c3=S)ccc21	0	0	0	0	62.6	0	52.1	Diaphorase 10uM=0;Diaphorase 30uM=0
COc1ccc(C(=O)NCc2c(CC(C)C)oc(C)c2C(=O)O)cc1	0	0	0	0	0	0	-
CC(=O)OCC1OC(n2c(S)c(C#N)c(-c3ccccc3)c(C#N)c2=O)C(OC(C)=O)C(OC(C)=O)C1OC(C)=O (stereo unspecified)	-	-	-	0	66	-	0
SMILES	A3G deaminase	A3A deaminase	PfM18AAP inh	HKDC1 inh	PfG6PD inh	SUMO HTRF inh	PfGluPho conf	others
CCCCc1nn2c(N)c(/C=C3\C=Nc4ccccc43)c(=O)nc2s1	0	0	0	0	0	0	-
CCOC(=O)c1sc(NC(=O)c2ccncc2)c(C#N)c1C	0	0	0	0	77.8	0	0
CC(=O)n1cc(Nc2ccc([N+](=O)[O-])cc2)c2ccccc21	0	0	0	0	0	0	-
COc1cc(CNC(=O)c2cc(C(=O)NCc3cc(OC)cc(OC)c3)n(C)n2)cc(OC)c1	0	0	-	0	0	-	-
COc1cc(NC(C)CCc2ccccc2)cc(OC)c1OC (stereo unspecified)	0	0	0	0	77	0	79	Diaphorase 10uM=0;Diaphorase 30uM=0
O=C(COC(=O)c1ccccc1C(=O)c1ccc(Cl)cc1)NCc1ccccc1	0	0	0	0	81	0	0
CC1CC(C)CN(CC(O)COCc2ccccc2)C1 (stereo unspecified)	0	0	0	0	0	0	-
O=C(Cn1ccc(=O)[nH]c1=O)c1ccc([N+](=O)[O-])o1	-	-	-	-	59.3	-	0
CCOc1ccccc1OCc1nn2c(COc3ccccc3)nnc2s1	0	0	0	0	69	0	0
O=C1CCCC2=C1C(c1ccc(Cl)cc1)C1C(=O)c3ccccc3C1=N2 (stereo unspecified)	0	0	0	0	72	0	0
CCOc1ccc(NC(=S)Nc2ccc3nsnc3c2)cc1	0	0	0	0	63.8	0	0
Cc1ccc(Nc2nc(-c3ccc(S(=O)(=O)N4CCOCC4)cc3)cs2)cc1	0	0	0	0	0	-	0
COC(=O)/C(=C/c1ccco1)NC(=O)c1ccc(Br)o1	0	0	0	0	0	0	-
O=c1c(Cc2c(F)cccc2Cl)c(O)ccn1CCCn1ccnc1	0	0	0	0	0	0	-
C[C@@H]1CCCCO[C@@H](CN(C)C(=O)Nc2ccccc2)[C@@H](C)CN([C@H](C)CO)C(=O)c2cc(N(C)C)ccc2O1	-	-	-	-	0	-	-
Cc1c(/C=N/O)c2ccccn2c1C(=O)c1ccc(F)cc1	0	0	0	0	76.4	0	0
NC(=O)c1cc(-c2ccccc2)nc(N2CCOCC2)n1	0	0	0	0	0	0	-
O=S1(=O)c2ccc(Br)cc2N2CCC[C@@H]2CN1Cc1ccc(Cl)cc1	-	-	-	0	62.9	-	0
CCOC(=O)C1(Cc2cccc(OC)c2)CCN(Cc2cnc(N)nc2)CC1	0	0	0	0	0	0	-
CCn1c(=O)c([N+](=O)[O-])c(NCCCn2ccnc2)c2ccccc21	0	0	0	0	0	0	-
COc1ccc(C2C=C(C)Nc3nc(SC)nn32)cc1 (stereo unspecified)	0	0	0	0	0	0	-
Oc1ccc(NCc2ccccc2OCc2ccccc2F)cc1	0	0	0	0	76.2	0	0
COc1ccc(OC)c(C2CC(=O)N3CN(c4ccc(C)c(Cl)c4)CSC3=C2C#N)c1 (stereo unspecified)	0	0	0	0	77.6	0	0
CC1CCN(c2nc3ccc(C(=O)O)cc3s2)CC1	0	0	0	0	0	0	-
O=c1c2ccccc2sn1-c1ccc(Cl)cc1Cl	-	-	-	-	129.2	-	109.3	Diaphorase 10uM=0;Diaphorase 30uM=0
O=S1(=O)c2ccc(Br)cc2N2CCC[C@H]2CN1Cc1ccccc1	0	0	-	0	72.7	-	0
CC1CN(Cc2nc3c(c(=O)n(C)c(=O)n3C)n2CC(=O)c2ccccc2)CC(C)O1 (stereo unspecified)	0	0	0	0	0	0	-

Screening data: PubChem BioAssay, several laboratories
